Bioassay records deposited in PubChem by several laboratories.
TPT1 inhibitor – Candida albicans TPT1 enzyme inhibitors, primary screen, biochemical, fluorescence polarization | recombinant caTPT1, FP RNA substrate dephosphorylation | AID 1962, 2009 | tRNA 2'-phosphotransferase TPT1 (Candida albicans SC5314) | inhibition, % at 5 µM | actives 0.81% (n = 300,000);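 active = inhibition above the mean of all tested compounds plus 3 SD, set per screening campaign, cut at about 24% in these data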;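 note: plate controls were DMSO alone for no effect and ferristatin control at 100 nM for full effect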
CSN inh – inhibitors of CSN-mediated cullin deneddylation, primary screen, biochemical, fluorescence polarization, uHTS. COP9 signalosome complex subunit 5 (Homo sapiens), Q92905. Purified CSN, SCF-Nedd8-OG deneddylation. inhibition, % at 12.5 µM. actives 0.38% (n = 360,000);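 active = pattern-corrected inhibition above about 35%, with an unprinted fluorescence ratio check between 0.5 and 1.5, limit read from the data, passing the limit was not always enough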;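 note: 0% = enzyme with substrate and 100% = substrate without enzyme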
Target sequence (Q92905 whole entry, looked up, one chain of several): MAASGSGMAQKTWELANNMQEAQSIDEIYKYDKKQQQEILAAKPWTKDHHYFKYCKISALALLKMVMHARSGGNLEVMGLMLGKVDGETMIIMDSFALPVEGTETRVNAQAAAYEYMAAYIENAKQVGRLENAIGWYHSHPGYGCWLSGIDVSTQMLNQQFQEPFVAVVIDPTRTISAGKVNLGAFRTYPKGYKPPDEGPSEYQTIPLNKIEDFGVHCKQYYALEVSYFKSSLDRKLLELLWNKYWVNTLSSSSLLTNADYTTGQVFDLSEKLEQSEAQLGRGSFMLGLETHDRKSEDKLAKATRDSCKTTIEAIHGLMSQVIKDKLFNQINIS
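Material: human Csn5 produced in HEK293T cells; Input: enzyme 0.24 nM; Reagent: SCFSkp2-Nedd8OG substrate at 10 nM final; Dosing: 12.5 µM compound; Incubation: 90 min reaction at room temperature; Detection: fluorescence polarization of the substrate; Evaluation: % inhibition of substrate cleavage by Csn5; Control set: substrate-only high control, full reaction low control.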
IDE cell inh – human IDE inhibitors in live cells, primary screen, fluorescence polarization, HEK cells, FAbetaB substrate; FAbetaB cleavage; inhibition, % at 5.59 µM; actives 0.41% (n = 320,000);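 active = percent inhibition above the average of all tested compounds plus 3 SD, set per screening campaign, cut at about 16% in these data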;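 note: IDE supplied by intact live HEK cells; FP after avidin binding of uncleaved biotin substrate so inhibition keeps polarization high; 0% = DMSO wells and 100% = 60 µM reference IDE inhibitor Ii1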
Rpn11 inh – Rpn11 (PSMD14) deubiquitinase inhibitors, primary screen, biochemical, fluorescence polarization, uHTS. AID 588493, 2011. inhibition, % at 20 µM. human 26S proteasome, Ub4-pepOG fluorescence polarization; 20S core pre-blocked with epoxomicin. actives 0.59% (n = 360,000). 26S proteasome non-ATPase regulatory subunit 14 (Homo sapiens), O00487;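 active = inhibition at 20 µM, scaled to each plate's controls, above about 33%, limit read from the data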
Target sequence (O00487 whole entry, looked up): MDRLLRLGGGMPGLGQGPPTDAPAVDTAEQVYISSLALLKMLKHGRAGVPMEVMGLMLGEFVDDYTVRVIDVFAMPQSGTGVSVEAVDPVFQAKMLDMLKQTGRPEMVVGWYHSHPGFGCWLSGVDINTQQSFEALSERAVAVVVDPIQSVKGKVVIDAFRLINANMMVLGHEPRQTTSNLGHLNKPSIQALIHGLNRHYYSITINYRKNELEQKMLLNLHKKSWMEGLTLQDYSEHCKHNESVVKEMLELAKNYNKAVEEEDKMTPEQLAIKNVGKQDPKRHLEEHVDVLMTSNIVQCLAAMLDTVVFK
IDE cell activ – human IDE activators in live cells, primary screen, fluorescence polarization, HEK cells, FAbeta-B substrate | actives 0.073% (n = 340,000) | AID 493087, 2011 | Insulin-degrading enzyme (Homo sapiens), P14735 | activation, % at 5.96 µM | FAbeta-B cleavage; 0% vehicle, 100% cell-free pure enzyme wells;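 active = activation above the mean of all tested compounds plus 3 SD, set per screening campaign, cut at about 17% in these data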
HNF4A DNA FP – change in binding of human HNF4A to DNA, primary screen, biochemical, fluorescence polarization, FITC-DNA; Hepatocyte nuclear factor 4-alpha (Homo sapiens), P41235; 1 h; activity change, % at 10 µM; actives 0.3% (n = 360,000); AID 1224865, 2016; in the data active = activity change above about 30%, passing the limit was not always enough
caTPT1 confirm – Candida albicans TPT1 inhibitors, confirmation, biochemical, fluorescence polarization, triplicate; actives 74% (n = 2,400); shares compounds with TPT1 inhibitor; recombinant caTPT1, RNase T1 coupled; inhibition, % at 5 µM;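 active = inhibition above the primary screen limit, the mean inhibition of all tested compounds plus 3 SD, cut at about 25% in these data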
RNase T1 inh – RNase T1 inhibitors, counter-screen for TPT1 inhibitor project, biochemical, fluorescence polarization; AID 2153, 2009; actives 83% (n = 2,400); shares compounds with TPT1 inhibitor; RNase T1 cleavage, 1536-well; inhibition, % at 5 µM;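 active = inhibition above the solvent-only control well mean plus 3 SD, limit set per screening run, cut at about 23% in these data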;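 note: plate controls were DMSO wells with enzyme for no effect and wells without RNase T1 for full effect; inhibitors block cleavage so intact labeled substrate keeps polarization high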
Target sequence (P00651 whole entry, looked up): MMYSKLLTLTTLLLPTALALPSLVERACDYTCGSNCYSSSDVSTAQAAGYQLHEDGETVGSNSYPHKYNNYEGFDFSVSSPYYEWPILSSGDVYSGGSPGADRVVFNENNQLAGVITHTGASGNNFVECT
IDE inh confirm – human IDE inhibitors in live cells, confirmation, fluorescence polarization, HEK cells, FAbetaB substrate. actives 51% (n = 1,200). inhibition, % at 5.59 µM. FAbetaB cleavage. shares compounds with IDE cell inh;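 active = mean inhibition across triplicate wells above the cutoff set by the earlier primary insulin-degrading enzyme screen, cut at about 16% in these data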;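 note: 0% = DMSO wells and 100% = 60 µM reference IDE inhibitor Ii1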
HEK cytotox – cytotoxicity in HEK cells, cytotoxicity control for IDE inhibitor project, cell-based, luminescence. AID 449730, 2010. HEK293 cytotoxicity, ATP luminescence. inhibition, % at 5.59 µM. actives 28% (n = 1,200). shares compounds with IDE cell inh; in the data active = inhibition above about 22%;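 note: 0% = vehicle wells and 100% = reference cytotoxic drug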
Rpn11 confirm – Rpn11 (PSMD14) deubiquitinase inhibitors, confirmation, biochemical, fluorescence polarization, single concentration. inhibition, % at 20 µM. shares compounds with Rpn11 inh. purified human 26S proteasome, Ub4-pepOG fluorescence polarization; proteasome pretreated with epoxomicin. actives 29% (n = 1,900)
MMP-2 counter-1 – MMP-2 enzyme inhibition, confirmation, counter-screen for RPN11 inhibitor project, biochemical, fluorescence, single concentration; recombinant MMP-2, FRET peptide cleavage fluorescence; actives 4% (n = 1,900); AID 602330, 2012; inhibition, % at 20 µM; shares compounds with Rpn11 inh;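 note: human MMP-2 activated beforehand with APMA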
Thrombin FP – bovine thrombin protease inhibition, confirmation, counter-screen for Rpn11 inhibitor project, biochemical, fluorescence polarization, single concentration; actives 13% (n = 1,900); bovine thrombin cleavage of Ub4-pepOG; AID 602333, 2012; shares compounds with Rpn11 inh; inhibition, % at 20 µM;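 active = mean inhibition at least 40% at 20 µM, or signal 3 deviations below plate average, so some actives read negative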;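 note: plate controls were thrombin with DMSO for no effect and buffer wells lacking thrombin for full effect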
CSN deneddyl val – Csn5 deneddylation inhibitors, confirmation, biochemical, fluorescence polarization, single concentration, SCF-Nedd8OG substrate | inhibition, % at 16.6 µM | actives 62% (n = 540) | Csn5 deneddylation of SCF-Nedd8OG, 90 min | shares compounds with CSN inh; in the data active = inhibition above about 50%;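 note: 0% = DMSO with enzyme and 100% = no enzyme wells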
MMP-2 counter-2 – MMP-2 protease inhibition counter-screen, confirmation, counter-screen for CSN deneddylation inhibitor project, biochemical, fluorescence, single concentration; AID 720655, 2013; actives 33% (n = 540); shares compounds with CSN inh; recombinant MMP-2, FRET substrate fluorescence, 60 min; inhibition, % at 16.6 µM;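 active = corrected plate-normalized z-score of 5 or more, or -5 or less, or inhibition of 15% or more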;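 note: plate controls were DMSO wells with enzyme for no effect and buffer wells lacking MMP-2 for full effect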
Thrombin cntr – counter-screen for CSN deneddylation inhibitors: bovine thrombin inhibition | actives 49% (n = 540) | bovine thrombin cleavage of Ub4-pepOG, fluorescence polarization | shares compounds with CSN inh | inhibition, % at 16.6 µM | AID 720656;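 active = inhibition at or above a set limit, with a fluorescence interference ratio between 0.5 and a set maximum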
* hit, by the source's call; nt = no result shown. Hits are enriched below; roughly 1.7% of the tested compounds scored in any of these assays. Cut-off read from the data, not from the text of the source, unless noted: active = inhibition above about 40%; inactive = the rest.

SMILES	TPT1 inhibitor	CSN inh	IDE cell inh	Rpn11 inh	IDE cell activ	HNF4A DNA FP	caTPT1 confirm	RNase T1 inh	CSN deneddyl val	MMP-2 counter-2	Thrombin cntr	others
COc1ccc(-c2cc(=O)c3ccc(O)cc3o2)cc1OC	nt	0.1	nt	-4.4	nt	4.2	nt	nt	nt	nt	nt
CSc1nc2ccc(NS(=O)(=O)c3ccc(Br)s3)cc2s1	2.0	0.0	-0.6	-1.3	2.1	-2.2	nt	nt	nt	nt	nt
Cc1cccn2c(=O)c(/C=C3\SC(=S)NC3=O)c(NCCCN3CCOCC3)nc12	120.9*	84.6*	13.8	nt	-8.9	108.9*	122.2*	119.9*	81.1*	-18.2	47.3*
COc1nc(-c2ccc(C)cc2)ccc1-c1noc(-c2cccnc2)n1	1.1	5.0	-3.8	13.2	-1.9	10.5	nt	nt	nt	nt	nt
O=c1c2ccccc2sn1-c1ccc(S(=O)(=O)N2CCCCC2)cc1	-0.7	-1.0	-23.1	0.9	-44.6	0.1	nt	nt	nt	nt	nt
COc1cccc(/C=N/NC(=O)c2c(C)nc3ccc(Br)cn23)c1O	31.1*	44.9*	1.4	16.0	2.7	4.3	43.0*	46.4*	5.8	1.9	-18.4
C=CCN1C=CC(=CC=C(C#N)C#N)C=C1	137.0*	91.2*	23.3*	nt	-28.8	118.6	158.0*	154.7*	97.5*	7.6	78.6*	IDE inh confirm=40.8*;HEK cytotox=5.1
Cc1cc(/C=C2\SC(=S)N(C)C2=O)c(C)n1-c1cccc(O)c1	78.0*	37.1*	4.6	nt	-19.5	72.3*	114.4*	117.2*	70.9*	4.5	94.3*
O=C1NC(=S)SC1=Cc1cccs1	nt	-0.1	nt	2.1	-0.7	8.5	nt	nt	nt	nt	nt
CCOCCCNc1nc2c(C)cccn2c(=O)c1/C=C1\SC(=S)N(CC(C)C)C1=O	51.5*	46.5*	4.6	74.9*	-1.1	57.4*	76.4*	95.1*	76.3*	-5.4	19.6*	Rpn11 confirm=91.0*;MMP-2 counter-1=60.1*;Thrombin FP=72.1*
Cn1c(O)c(/C=C2\C=Nc3ccccc32)sc1=Nc1ccc(C(=O)O)cc1	0.7	3.8	-2.3	-0.5	2.8	-4.5	nt	nt	nt	nt	nt
Cc1ccc(S(=O)(=O)Nc2ccccc2C(C(=O)OC(C)(C)C)C(=O)OC(C)(C)C)cc1	nt	-4.4	nt	nt	nt	1.2	nt	nt	nt	nt	nt
COc1cc(/C=C2/C(=O)NN(c3ccc(Cl)cc3)C2=O)cc(Br)c1O	66.8*	44.9*	4.1	68.2*	-5.2	-9.7	112.5*	123.2*	-15.6	7.4	22.8*	Rpn11 confirm=193.5*;MMP-2 counter-1=35.6;Thrombin FP=79.4*
CCCN1C=CC(=CC=C(C#N)C#N)C=C1	143.8*	82.6*	39.0*	nt	-31.7	121.1	165.1*	161.4*	22.9	5.1	82.7*	IDE inh confirm=47.1*;HEK cytotox=6.3
COc1cccc(/C=N/Nc2ccc([N+](=O)[O-])cn2)c1O	-3.1	-1.7	1.7	2.5	6.3	3.2	nt	nt	nt	nt	nt
COc1cc(C2C(C#N)=C(N)Oc3cc(N(C)C)ccc32)cc2c1OCO2 (stereo not given)	100.4*	36.1*	18.9*	nt	-19.9	55.7	98.1*	98.8*	85.6*	2.7	19.7*	IDE inh confirm=14.5;HEK cytotox=67.1*
CC1=C(C(=O)OCc2ccccc2)C(c2ccc(Br)cc2)NC(=O)N1CCCC(=O)O (stereo not given)	2.0	nt	-7.9	nt	nt	nt	nt	nt	nt	nt	nt
CCC1(O)CCCC2C3CCC4CC(=O)CCC4(C)C3C(=O)CC21C (stereo not given)	nt	-1.3	nt	-0.6	5.1	3.0	nt	nt	nt	nt	nt
COc1cc(N2CCCC2)c(OC)cc1/C=C(/C#N)c1ccc(Br)cc1	103.7*	60.0*	4.8	nt	-7.2	113.4	129.9*	147.4*	90.0*	-7.5	22.1*
CC(C)N1CCc2c(sc(NC(=O)c3ccc(S(=O)(=O)N4CCc5ccccc54)cc3)c2C(N)=O)C1	82.0*	46.7*	9.9	nt	-9.8	53.2*	84.5*	93.4*	nt	6.9	-84.3
